Measurements: paper PMC4238591 (Analytical Chemistry, 2014)
“And” between values parts separate entries of the source, which are not always exact repeats. Equal entries are not always repeated. Where two headings read alike, the source gives them in different places.

How the values were obtained:
[1] = SHG isotherm of nonspecific binding of CTB to pure DOPC bilayer; conditions: entire CTB concentration range examined (0.22 to 13 nM)
[2] = assay type: binding, Ovine
[3] = SPR, 120–240 nM CTB, cited from earlier work
[4] = fluorescence; 1 mol % GM1; Hill–Waud model; cited from earlier work
[5] = tested on: N-acetylgalactose receptors on Chinese hamster ovarian (CHO) cells; conditions: lectin iodination, PnA 10–60 μM, at least 1 h incubation; cited from earlier work
[6] = SHCS of nonspecific binding of PnA to pure DOPC bilayer; conditions: 0.43, 3 and 12 μM PnA, pure DOPC bilayer without GM1
How it was run: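 Data were recorded after steady-state equilibrium on each laser pulse (20 Hz, 50 ms step). For each protein concentration, 20 sets of 5000 points each (1.4 h) were taken. Each set's FFT was multiplied by its complex conjugate, the sets were averaged, and the result was inverse-transformed to give the autocorrelation. Time-zero points were normalized to matching specific-binding data (5 mol % GM1 in DOPC).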

[7] = cited from earlier work
[8] = SHCS of PnA binding to 5 mol % GM1-doped DOPC lipid bilayer; design: species or system Ovine; conditions: for equilibrium binding affinity Ka: eq 2
[9] = [PnA] 0.43 μM, 5 mol % GM1, SHCS
[10] = [PnA] 3.0 μM, 5 mol % GM1, SHCS
[11] = [PnA] 12.2 μM, 5 mol % GM1, SHCS

For CTB, the nonspecific binding [1] is given as “negligible nonspecific binding”, the koff [2] is given as 3.6 ± 0.5 ×10^–5 s^–1 and 3.2 ± 0.4 ×10^–5 s^–1 and 2.5 ± 0.2 ×10^–5 s^–1 and the kon ([3]; 5 mol % GM1-doped lipid bilayer) is given as 1.27 × 10^6 M^–1·s^–1. The Kd ([3]; steady-state equilibrium) was 4.61 pM, the Ka [4] was “(3.2 ± 0.7) × 10^9 M ^–1” and the Kd [4] was 0.31 nM. For the same molecule, the “n (Hill coefficient)” value [4] was 1.9.

B1: PnA: Peanut (Arachis hypogaea) agglutinin, tetrameric lectin that binds specifically to terminal D-galactosyl groups; from Sigma-Aldrich (protein, UniProt P02872 24-273, looked up)
Galactose-binding lectin: AETVSFNFNSFSEGNPAINFQGDVTVLSNGNIQLTNLNKVNSVGRVLYAMPVRIWSSATGNVASFLTSFSFEMKDIKDYDPADGIIFFIAPEDTQIPAGSIGGGTLGVSDTKGAGHFVGVEFDTYSNSEYNDPPTDHVGIDVNSVDSVKTVPWNSVSGAVVKVTVIYDSSTKTLSVAVTNDNGDITTIAQVVDLKAKLPERVKFGFSASGSLGGRQIHLIRSWSFTSTLITTTRRSIDNNEKKIMNMASA
For B1, the Ka [5] is given as “(4.5 ± 1) × 10^6 M^–1”, the nonspecific binding [6] is given as “negligible nonspecific binding” and the pI [7] is given as about 6. For the same molecule, the adsorption rate ([8]; 0.43 μM PnA, 5 mol % GM1, SHCS) was “(3.7 ± 0.3) × 10^6 M^–1·s^–1”, the desorption rate ([8]; 0.43 μM PnA, 5 mol % GM1, SHCS) was “(1.0 ± 0.2) × 10^–3 s^–1” and the “equilibrium binding affinity Ka” value ([8]; 0.43 μM PnA, SHCS) was “(3.7 ± 0.8) × 10^9 M^–1”. For the same molecule, the adsorption rate ([8]; 3 μM PnA, 5 mol % GM1, SHCS) was “(3.9 ± 0.3) × 10^5 M^–1·s^–1”, the desorption rate ([8]; 3 μM PnA, 5 mol % GM1, SHCS) was “(2.2 ± 0.2) × 10^–3 s^–1” and the “equilibrium binding affinity Ka” value ([8]; 3 μM PnA, SHCS) was “(1.7 ± 0.2) × 10^8 M^–1”. For the same molecule, the adsorption rate ([8]; 12 μM PnA, 5 mol % GM1, SHCS) was “(1.1 ± 0.1) × 10^5 M^–1·s^–1”, the desorption rate ([8]; 12 μM PnA, 5 mol % GM1, SHCS) was “(2.7 ± 0.2) × 10^–3 s^–1” and the “equilibrium binding affinity Ka” value ([8]; 12 μM PnA, SHCS) was “(4.1 ± 0.5) × 10^7 M^–1”. For the same molecule, the Ka ([8]; 60 μM PnA, 5 mol % GM1, SHCS) was “(8.4 ± 1.4) × 10^6 M^–1”, the adsorption rate ([8]; 60 μM PnA, 5 mol % GM1, SHCS) was “(3.1 ± 0.3) × 10^4 M^–1·s^–1” and the desorption rate ([8]; 60 μM PnA, 5 mol % GM1, SHCS) was “(3.7 ± 0.5) × 10^–3 s^–1”. For the same molecule, the koff [8, 9] was 1.0 ± 0.2 ×10^–3 s^–1, the kon [8, 9] was 37 ± 3 ×10^5 M^–1·s^–1 and the Ka ([8]; [PnA] 0.43 μM, calculated by eq 2) was 37 ± 8 ×10^8 M^–1. For the same molecule, the koff [8, 10] was 2.2 ± 0.2 ×10^–3 s^–1, the kon [8, 10] was 3.9 ± 0.3 ×10^5 M^–1·s^–1 and the Ka ([8]; [PnA] 3.0 μM, calculated by eq 2) was 1.7 ± 0.2 ×10^8 M^–1. The koff [8, 11] was 2.7 ± 0.2 ×10^–3 s^–1, the kon [8, 11] was 1.1 ± 0.1 ×10^5 M^–1·s^–1 and the Ka ([8]; [PnA] 12.2 μM, calculated by eq 2) was 0.41 ± 0.05 ×10^8 M^–1.
